A selection: hits, their analogues and other compounds. The true share with any hit is near 2.4%.
FID counter: fluorescent intercalator displacement, NS3 helicase counter-screen; DNA fluorescent intercalator displacement, fluorescence; inhibition, % at 7.9 µM; 290,000 tested, 0.17% active; AID 1845; in the data active = inhibition above about 37%;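 also: 0% = vehicle and 100% = reference compound; higher means more ethidium bromide displaced from hairpin DNA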
Apaf1 inhib: human Apaf-1 inhibition; O14727; reconstituted apoptosome caspase-3 activity, DEVD-Rh110 fluorescence; 330,000 tested, 0.71% active; inhibition, % at 20 µM; active = inhibition of at least 40% at 20 µM;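 also: plate controls were DMSO wells for no effect and DEVD-CHO caspase inhibitor wells for full effect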
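Material: biochemical Apaf-1 apoptosome reconstitution. Medium: Hepes buffer, pH 7.5. Also added: cytochrome c activation, bis-DEVD rhodamine 110 substrate. Timing: 30 min compound preincubation, 50 min activation, room temperature. Measured by: rhodamine 110 fluorescence at Ex 480/Em 540 nm.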
ANO1 activ: activators or potentiators of mouse TMEM16A chloride channel; 340,000 tested, 0.3% active; Q8BHY3; B-score at 10 µM; HEK293 TMEM16A/YFP-H148Q/I152L, iodide quench fluorescence; active compounds read low;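 active = fluorescence-ratio B-score plate-corrected deviation score at least 3 library SD below zero, with starting fluorescence score within 5 deviations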;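 also: channel opened by trigger with iodide after compound preincubation; score built on the fluorescence ratio of max minus min over baseline; more negative score means more quench and so TMEM16A activation or potentiation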
UBC13 inh: human UBC13 polyubiquitination inhibition; inhibition, % at 20 µM; 330,000 tested, 0.47% active; UBC13 polyubiquitin chain formation, TR-FRET; in the data active = inhibition above about 45%, passing the limit was not always enough
ANO1 block: inhibitors of mouse TMEM16A calcium-activated chloride channel | Q8BHY3 | HEK293 TMEM16A/YFP iodide influx fluorescence, ionomycin | normalized B-score (activity score, 25-100; higher = stronger inhibition) at 10 µM | 310,000 tested, 1.2% active;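 active = ratio plate-corrected score three or more library SD toward inhibition, starting fluorescence score within five deviations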;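 also: score derived from kinetic fluorescence span divided by baseline fluorescence per well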
* marks the source's active call; other numbers are inactive results; i = inactive; . = no result given.

SMILES	FID counter	Apaf1 inhib	ANO1 activ	UBC13 inh	ANO1 block
Cc1ccc(SCc2cc(-c3ccc(Cl)cc3)no2)cc1	1	78*	i	3	i
CCOC(=O)N1CCN(S(=O)(=O)c2c(C(=O)N3CCCCC3)c(C)n(C)c2C)CC1	-29	-8	i	-6	i
CCOc1cc(O)c(-c2[nH]ncc2-c2nc(C)cs2)cc1CC	-39	14	i	9	25*
Cc1ccccc1C(=O)c1ccccc1C(=O)c1ccccc1	.	.	i	.	.
C#CCOCCOCCOCCNc1nc(N2CCN(C(=O)[C@H]([C@@H](C)CC)n3cc(CCCCN)nn3)CC2)nc(N2CCN(C(=O)[C@H](C)n3cc(CCCN=C(N)N)nn3)CC2)n1	.	14	i	30	i
Cc1ccc(-c2csc(=Nc3cccnc3)n2CCCn2ccnc2)cc1C	12	7	i	6	25*
CS(=O)(=O)N1CCN(c2ccccc2NC(=O)Cc2ccc(Cl)cc2)CC1	-24	6	-25*	-6	i
Cc1ccc(C(=O)NC(=S)Nc2c(C)ccc3nsnc23)cc1	-10	15	i	-20	i
C/C(=N/NC(=O)CN1CCN(Cc2ccccc2)CC1)c1ccc([N+](=O)[O-])cc1	6	-17	i	-1	i
O=C(CCS(=O)(=O)c1ccccc1Cl)NC1CCCCCC1	.	-3	i	11	.
CCOC(=O)N1N=C(CC)CC1(O)C(F)(F)F (configuration not stated)	-1	-4	-11*	6	i
CC(C)(C)n1nc2c(c1NC(=O)C1CC(=O)N(c3ccc(Cl)cc3)C1)CS(=O)(=O)C2 (configuration not stated)	-11	-4	i	-8	i
COc1ccc(-c2sc(Nc3ccccc3)n[n+]2-c2ccc(F)cc2)cc1Br	-17	4	i	-2	i
C=CCN1C(=O)S/C(=C/c2ccc(Sc3nc4ccccc4[nH]3)o2)C1=O	-7	16	i	-11	100*
CCC(C(=O)OCC(=O)Nc1cc(Cl)ccc1Cl)c1ccccc1 (configuration not stated)	-6	17	i	9	25*
COc1cccc(-c2coc3c(C)c4oc(=O)c(CCC(=O)O)c(C)c4cc23)c1	-22	16	i	-11	100*
CCOC(=O)c1ccc(NC(=S)N2CCSC2c2ccc(Cl)cc2)cc1 (configuration not stated)	5	.	-7.7*	.	100*
C=C(C(=O)c1ccccc1)C(CC(=O)c1ccccc1)c1ccccc1 (configuration not stated)	2	23	i	7	100*
Cc1ccc(Cl)cc1NC(=O)CSc1sc2c(O)cc(=O)[nH]c2c1C#N	-12	11	-4.9*	-8	i
COCCCN=CC1=C(O)CC(c2ccccc2)CC1=O (configuration not stated)	-6	5	i	-2	i
CCOc1ccc(NC(=O)CN(C)S(=O)(=O)c2cccc3cccnc23)cc1	-30	5	i	-4	i
Cc1ccc(NC(=S)N(CCCN(C)C)Cc2cc3cc4c(cc3[nH]c2=O)OCO4)cc1	38*	6	i	7	i
COCCNC(=O)c1cc2nc(-c3ccc(F)cc3)cc(C(F)(F)F)n2n1	3	-5	i	1	i
NC(=O)C1CCN(CC(=O)Nc2cc(Cl)ccc2Oc2ccccc2)CC1	5	11	i	20	i
Cc1nc(C)c(C(=O)N/N=C/c2ccco2)s1	-3	-11	i	-2	i
SMILES	FID counter	Apaf1 inhib	ANO1 activ	UBC13 inh	ANO1 block
COc1cc(/C=N/N=C(N)N)ccc1OCc1ccccc1Cl	21	34	i	54*	100*
S=C(NCCSCc1c(Cl)cccc1Cl)Nc1ccccc1	-4	26	i	2	100*
Cc1nn(S(=O)(=O)c2ccc(F)cc2)c(C)c1S(=O)(=O)N1CCCCC1	-13	-2	i	-2	i
CCCCN(Cc1ccccc1)c1ncnc2nc[nH]c12	-19	12	i	47*	i
Cc1cc(C)n2c(SCC(=O)N(C)C3CCCCC3)nnc2n1	-8	-12	i	6	i
Clc1ccc(C2=NCCN2)cc1	1	11	i	-18	i
Nc1c2ccccc2nc2ccccc12	51*	-9	i	-21	i
O=[N+]([O-])c1c(NCCCO)cc(Sc2nc3ccccc3s2)c2nonc12	2	98*	i	-67	i
CC1(C)Cc2c(sc(NC(=O)c3ccc(S(=O)(=O)N4CCCCCC4)cc3)c2C(N)=O)C(C)(C)N1	31	24	i	19	i
Cc1noc(N)c1C1(O)C(=O)Nc2c(Cl)cc(Cl)cc21 (configuration not stated)	-4	16	i	-15	i
N#CC(CC(=O)c1ccc(F)cc1)c1ccc2c(c1)OCO2 (configuration not stated)	-15	11	i	8	i
CCOP(=O)(c1ccccc1)C(O)c1ccccc1 (configuration not stated)	1	3	i	-6	i
Cc1ccc(/C(N)=N/OC(=O)c2cccc(F)c2)cc1	-5	6	i	-12	i
COc1cc(CN(C)C(=O)C(=O)c2c[nH]c3ccccc23)ccc1O	.	.	i	.	.
CCC(Oc1ccccc1)C(=O)Nc1ncc([N+](=O)[O-])s1 (configuration not stated)	4	7	i	-13	25*
S=C1NC2(CCCCC2)NN1c1ccccc1	-4	-1	-5*	8	i
N#CC1=C(N)Oc2n[nH]c(-c3ccccc3)c2C1c1cccnc1 (configuration not stated)	-1	2	i	-11	i
O=C(COc1ccc(F)cc1)NCCN1CCCC1	3	12	i	3	i
O=C(NCC1(c2ccccc2)CCCC1)C1(c2ccccc2)CCCC1	-16	23	i	-6	100*
Cc1ccc(S(=O)(=O)N(C)CC(=O)O/N=C(\N)c2cccc(Br)c2)cc1	-21	13	-14*	-6	i
COc1cc(C(=S)N2CCOCC2)ccc1OC(=O)c1cccc(C)c1	-35	14	i	3	25*
O=C1OC(Nc2ncccn2)c2ccccc21 (configuration not stated)	0	1	i	-13	i
COC(=O)N(C)c1nc2ccccc2s1	3	4	i	0	i

Screens deposited in PubChem by several laboratories.
